# Measured values collected from several papers.
# Target: Prostaglandin G/H synthase 1 (PTGS1, Ovis aries, UniProt P05979)
# Read-out: enzyme activity
# Action: inhibitor
# One construct used (P05979 25-600): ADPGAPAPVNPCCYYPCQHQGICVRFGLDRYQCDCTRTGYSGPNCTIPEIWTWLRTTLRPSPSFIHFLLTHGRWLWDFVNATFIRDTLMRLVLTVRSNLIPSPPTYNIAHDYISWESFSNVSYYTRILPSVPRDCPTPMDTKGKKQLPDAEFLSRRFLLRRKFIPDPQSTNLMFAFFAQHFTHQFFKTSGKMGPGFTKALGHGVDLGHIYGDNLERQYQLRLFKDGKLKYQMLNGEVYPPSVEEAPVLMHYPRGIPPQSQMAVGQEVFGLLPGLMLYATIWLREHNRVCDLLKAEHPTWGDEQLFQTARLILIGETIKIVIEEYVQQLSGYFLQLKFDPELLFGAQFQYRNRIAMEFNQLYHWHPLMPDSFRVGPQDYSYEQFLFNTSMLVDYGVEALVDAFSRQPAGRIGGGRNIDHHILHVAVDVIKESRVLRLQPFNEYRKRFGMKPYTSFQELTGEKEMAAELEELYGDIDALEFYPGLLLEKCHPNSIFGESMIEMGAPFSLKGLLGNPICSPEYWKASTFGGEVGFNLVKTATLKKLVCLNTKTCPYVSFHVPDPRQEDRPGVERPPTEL
Compound,test,IC50 [µM]
COc1ccc(Nc2c(-c3ccc(S(C)(=O)=O)cc3)nc3cc(C)ccn23)cc1,fluorescence,29.7
COc1ccccc1-c1ccc(F)c(C(F)(F)F)c1,absorbance,9.99
NS(=O)(=O)c1ccc(-c2ncccc2-c2nc3ccccc3s2)cc1,absorbance,> 100
Cc1ccc(Nc2c(-c3ccc(S(C)(=O)=O)cc3)nc3c(C)cccn23)cc1,fluorescence,35.6
CC(C)Cc1ccc(-c2nn(-c3ccc(S(C)(=O)=O)cc3)cc2/C=N\N=C2/NC(=O)CS2)cc1,,19.7
CS(=O)(=O)c1ccc(-c2ncccc2-c2nc3ccccc3s2)cc1,absorbance,> 100
CC(C(=O)O)c1cccc(C(=O)c2ccccc2)c1 (stereo not drawn),,0.05
CC(C)Cc1ccc(-c2nn(-c3ccc(S(C)(=O)=O)cc3)cc2/C=N/N=c2\[nH]c(-c3ccc([N+](=O)[O-])cc3)cs2)cc1,,34.4
Cc1ccc(-c2nc3ccccc3s2)c(-c2ccc(S(N)(=O)=O)cc2)c1,absorbance,> 100
Cc1ccc(Nc2c(-c3ccc(S(C)(=O)=O)cc3)nc3ccccn23)cc1,fluorescence,23.1
CSc1ccc(/C=C2\C=C(CC(=O)NS(=O)(=O)c3ccc4ccccc4c3)c3cc(F)ccc32)cc1,,2
Cc1cccc2nc(-c3ccc(S(C)(=O)=O)cc3)c(Nc3ccc(Cl)cc3)n12,fluorescence,27.1
CS(=O)(=O)c1ccc(-n2cc(/C=N/N=c3\[nH]c(-c4ccc(Br)cc4)cs3)c(-c3ccc(Br)cc3)n2)cc1,,9.42
COc1ccc(F)c(-c2ccccc2F)c1,absorbance,9.98
C[C@@H]1O[C@@H](O[C@H]2[C@H](Oc3c(-c4ccc(O)cc4)oc4cc(O)cc(O)c4c3=O)O[C@H](CO[C@@H]3O[C@H](CO)[C@@H](O)[C@H](O)[C@H]3O)[C@@H](O)[C@@H]2O)[C@H](O)[C@H](O)[C@H]1O,absorbance,21.8
Cc1ccn2c(Nc3ccc(F)cc3)c(-c3ccc(S(C)(=O)=O)cc3)nc2c1,fluorescence,33.6
COc1ccccc1-c1ccc([N+](=O)[O-])cc1,absorbance,8.79
CS(=O)(=O)c1ccc(-n2cc(C=N/N=c3\[nH]c(-c4ccc(Br)cc4)cs3)c(-c3ccc([N+](=O)[O-])cc3)n2)cc1,,68.2
CSc1ccc(/C=C2\C=C(CC(=O)NS(=O)(=O)c3ccc(C(F)(F)F)cc3)c3cc(F)ccc32)cc1,,3.9
COc1ccc(Nc2c(-c3ccc(S(C)(=O)=O)cc3)nc3c(C)cccn23)cc1,fluorescence,30
COc1ccccc1-c1cccc([N+](=O)[O-])c1F,absorbance,9.34
CS(=O)(=O)c1ccc(-n2cc(/C=N/N=c3\[nH]c(-c4ccc([N+](=O)[O-])cc4)cs3)c(-c3ccc([N+](=O)[O-])cc3)n2)cc1,,38.5
O=C(O)CC1=C/C(=C\c2cccc(-c3ccc(F)cc3)n2)c2ccc(F)cc21,,9.3
Cc1cccc2nc(-c3ccc(S(C)(=O)=O)cc3)c(Nc3ccc(F)cc3)n12,fluorescence,40.2
